Data taken from ChEMBL document CHEMBL4376872, “Scaffold Hopping of Natural Product Evodiamine: Discovery of a Novel Antitumor Scaffold with Excellent Potency against Colon Cancer” (J Med Chem, 2020).
Calls of active or inactive are those of the source. The rule behind the calls is not given here.

How the values were obtained:
HCT-116 = experiment: Antiproliferative activity against human HCT116 cells assessed as reduction in cell viability incubated for 72 hrs by CCK8 assay; assay type: functional, cell-based; conditions: HCT-116, 72 h
MDA-MB-435 = experiment: Antiproliferative activity against human MDA-MB-435 cells assessed as reduction in cell viability incubated for 72 hrs by CCK8 assay; assay type: functional, cell-based; conditions: MDA-MB-435, 72 h
A549 = experiment: Antiproliferative activity against human A549 cells assessed as reduction in cell viability incubated for 72 hrs by CCK8 assay; assay type: functional, cell-based; conditions: A549, 72 h
[1] = molecular target: T1, DNA topoisomerase 1 (Escherichia coli (strain K12)) (UniProt P06612); experiment: Inhibition of Escherichia coli Top1 assessed as decrease in relaxation of supercoiled pBR322 plasmid DNA at 100 uM using supercoiled pBR322 plasmid DNA as substrate incubated for 15 mins by agarose gel electrophoresis analysis
T1 sequence (whole entry): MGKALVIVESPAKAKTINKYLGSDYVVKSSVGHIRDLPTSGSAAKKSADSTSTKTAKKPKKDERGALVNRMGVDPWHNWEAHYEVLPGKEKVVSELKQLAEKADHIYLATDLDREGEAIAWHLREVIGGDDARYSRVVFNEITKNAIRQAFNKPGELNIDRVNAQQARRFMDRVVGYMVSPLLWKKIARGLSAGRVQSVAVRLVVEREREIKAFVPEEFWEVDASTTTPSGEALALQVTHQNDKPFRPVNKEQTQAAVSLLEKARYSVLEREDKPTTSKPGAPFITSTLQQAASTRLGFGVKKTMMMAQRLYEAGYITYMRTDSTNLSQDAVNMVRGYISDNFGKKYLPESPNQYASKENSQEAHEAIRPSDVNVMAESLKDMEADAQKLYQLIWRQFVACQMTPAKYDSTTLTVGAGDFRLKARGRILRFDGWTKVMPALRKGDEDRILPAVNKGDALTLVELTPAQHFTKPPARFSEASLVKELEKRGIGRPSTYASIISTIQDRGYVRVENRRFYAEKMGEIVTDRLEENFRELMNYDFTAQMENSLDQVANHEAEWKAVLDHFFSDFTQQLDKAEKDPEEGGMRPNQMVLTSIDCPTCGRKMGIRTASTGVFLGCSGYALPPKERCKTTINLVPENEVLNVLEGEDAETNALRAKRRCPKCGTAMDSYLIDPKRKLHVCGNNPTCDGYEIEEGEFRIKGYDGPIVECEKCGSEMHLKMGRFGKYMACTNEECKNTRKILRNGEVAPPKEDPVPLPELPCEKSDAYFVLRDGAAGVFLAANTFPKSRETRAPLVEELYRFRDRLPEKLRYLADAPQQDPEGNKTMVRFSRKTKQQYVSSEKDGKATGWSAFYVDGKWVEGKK

[2] = molecular target: DNA topoisomerase 2-alpha (Homo sapiens) (UniProt P11388); experiment: Inhibition of human Top2alpha assessed as decrease in relaxation of supercoiled pBR322 plasmid DNA at 100 uM using supercoiled pBR322 plasmid DNA as substrate incubated for 30 mins by agarose gel electrophoresis analysis
Sequence of DNA topoisomerase 2-alpha (Homo sapiens) (P11388 whole entry): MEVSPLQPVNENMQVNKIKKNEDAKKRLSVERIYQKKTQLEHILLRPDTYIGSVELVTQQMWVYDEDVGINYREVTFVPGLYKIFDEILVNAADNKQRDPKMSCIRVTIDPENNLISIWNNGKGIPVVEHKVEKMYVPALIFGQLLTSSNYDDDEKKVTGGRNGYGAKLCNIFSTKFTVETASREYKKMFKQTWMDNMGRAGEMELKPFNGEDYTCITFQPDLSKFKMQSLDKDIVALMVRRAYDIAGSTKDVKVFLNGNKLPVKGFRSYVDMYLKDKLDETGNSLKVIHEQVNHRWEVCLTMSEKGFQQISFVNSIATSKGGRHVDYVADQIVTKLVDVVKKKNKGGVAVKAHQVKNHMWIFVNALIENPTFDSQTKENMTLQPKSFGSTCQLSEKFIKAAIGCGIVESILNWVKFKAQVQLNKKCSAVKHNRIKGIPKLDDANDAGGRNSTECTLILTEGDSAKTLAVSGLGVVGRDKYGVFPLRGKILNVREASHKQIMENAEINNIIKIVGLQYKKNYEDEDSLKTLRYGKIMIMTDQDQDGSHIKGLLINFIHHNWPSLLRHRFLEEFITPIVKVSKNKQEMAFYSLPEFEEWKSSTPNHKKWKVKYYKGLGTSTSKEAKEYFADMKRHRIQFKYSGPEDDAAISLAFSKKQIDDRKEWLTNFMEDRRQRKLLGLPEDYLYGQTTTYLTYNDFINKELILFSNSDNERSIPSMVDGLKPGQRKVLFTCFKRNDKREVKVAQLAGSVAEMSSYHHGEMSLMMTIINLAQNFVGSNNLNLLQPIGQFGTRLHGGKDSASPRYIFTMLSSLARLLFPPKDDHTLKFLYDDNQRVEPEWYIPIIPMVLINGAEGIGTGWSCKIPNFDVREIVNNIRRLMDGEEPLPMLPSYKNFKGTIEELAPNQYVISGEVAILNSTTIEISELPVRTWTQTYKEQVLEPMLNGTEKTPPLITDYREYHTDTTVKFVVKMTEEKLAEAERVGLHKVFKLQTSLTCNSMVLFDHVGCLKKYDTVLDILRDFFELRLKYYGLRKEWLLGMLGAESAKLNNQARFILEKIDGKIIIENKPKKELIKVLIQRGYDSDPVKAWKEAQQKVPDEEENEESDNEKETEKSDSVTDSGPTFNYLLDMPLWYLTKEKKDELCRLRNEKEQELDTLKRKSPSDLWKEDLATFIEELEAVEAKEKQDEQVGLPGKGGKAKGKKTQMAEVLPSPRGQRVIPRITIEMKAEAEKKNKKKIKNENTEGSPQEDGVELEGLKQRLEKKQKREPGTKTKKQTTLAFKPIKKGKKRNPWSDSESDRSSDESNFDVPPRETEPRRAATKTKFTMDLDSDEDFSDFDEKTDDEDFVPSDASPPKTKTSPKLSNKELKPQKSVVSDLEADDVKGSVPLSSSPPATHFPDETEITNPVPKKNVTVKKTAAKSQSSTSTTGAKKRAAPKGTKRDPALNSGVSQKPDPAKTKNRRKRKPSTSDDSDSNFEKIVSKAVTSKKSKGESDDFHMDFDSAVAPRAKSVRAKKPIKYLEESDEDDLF

K562 = experiment: Antiproliferative activity against human K562 cells assessed as reduction in cell viability incubated for 72 hrs by CCK8 assay; assay type: functional, cell-based; conditions: K562, 72 h
PC-3 = experiment: Antiproliferative activity against human PC3 cells assessed as reduction in cell viability incubated for 72 hrs by CCK8 assay; assay type: functional, cell-based; conditions: PC-3, 72 h
[3] = Antiproliferative activity against human MV-3 cells assessed as reduction in cell viability incubated for 72 hrs by CCK8 assay; assay type: functional, cell-based; conditions: MV-3, 72 h
BEL-7404 tumor cell line = experiment: Antiproliferative activity against human Bel7404 cells assessed as reduction in cell viability incubated for 72 hrs by CCK8 assay; assay type: functional, cell-based; conditions: BEL-7404, 72 h
SK-HEP1 = experiment: Antiproliferative activity against human SKHEP1 cells assessed as reduction in cell viability incubated for 72 hrs by CCK8 assay; assay type: functional, cell-based; conditions: SK-HEP1, 72 h
[4] = Antiproliferative activity against human SW579 cells assessed as reduction in cell viability incubated for 72 hrs by CCK8 assay; assay type: functional, cell-based; conditions: SW579, 72 h
NCI-H446 = experiment: Antiproliferative activity against human NCI-H446 cells assessed as reduction in cell viability incubated for 72 hrs by CCK8 assay; assay type: functional, cell-based; conditions: NCI-H446, 72 h
[5] = molecular target: T1, DNA topoisomerase 1 (Escherichia coli (strain K12)); experiment: Poison activity at Escherichia coli Top1 assessed as increase in […] band intensity at 100 uM using supercoiled pUC19 plasmid DNA as substrate incubated for 30 mins by agarose gel electrophoresis analysis
Method in brief: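 Supercoiled pUC19 plasmid DNA incubated with Top1 and test compound at 100, 50, 25 and 12.5 μM. Lanes: DNA alone, DNA + Top1, and DNA + Top1 + camptothecin (100 μM) as reference. Products resolved on gel to follow Top1-mediated relaxation.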

SMILES | IC50 (HCT-116) | IC50 (MDA-MB-435) | IC50 (A549) | further results
CN1c2ccc(F)cc2C(=O)N2CCn3c(cc4cc(OC5CCCC5)ccc43)C21 (centres undefined) | 57.9 µM | > 200 µM | > 200 µM | –
COc1ccc2c(c1)cc1n2CCN2C(=O)c3cc(C)ccc3N(C)C12 (centres undefined) | 19.4 µM | > 200 µM | > 200 µM | –
COc1ccc2c(c1)cc1n2CCN2C(=O)c3ccccc3N(C)C12 (centres undefined) | 12 µM | 20.2 µM | 2.7 µM | –
COc1ccc2c(c1)C(=O)N1CCn3c(cc4ccccc43)C1N2C (centres undefined) | 49.2 µM | 168 µM | 15.6 µM | –
CN1c2ccccc2C(=O)N2CCn3c(cc4cc(Cl)ccc43)C21 (centres undefined) | 4.4 µM | 13.5 µM | 27.7 µM | inhibition [1]: Active; inhibition [2]: inactive
CN1c2ccccc2C(=O)N2CCn3c(cc4ccc(Cl)cc43)C21 (centres undefined) | > 200 µM | > 200 µM | > 200 µM | –
CN1c2ccccc2C(=O)N2CCn3c(cc4cc(Br)ccc43)C21 (centres undefined) | 7.3 µM | 15.9 µM | 15.2 µM | –
COc1ccc2c(c1)cc1n2C(C)(C)CN2C(=O)c3cc(F)ccc3N(C)C12 (centres undefined) | 1.5 µM | 10.7 µM | > 200 µM | –
CN1c2ccc(F)cc2C(=O)N2CCn3c(cc4cc(OC5CCC5)ccc43)C21 (centres undefined) | 34.1 µM | > 200 µM | 98.5 µM | –
CN1c2ccccc2C(=O)N2CCn3c(cc4cc(O)ccc43)C21 (centres undefined) | 44.3 µM | 16.8 µM | 14.5 µM | –
COc1ccc2c(c1)c(CO)c1n2CCN2C(=O)c3cc(C)ccc3N(C)C12 (centres undefined) | 5.8 µM | 41.5 µM | 72.1 µM | –
Cc1ccc2c(c1)cc1n2CCN2C(=O)c3cc(F)ccc3N(C)C12 (centres undefined) | 0.06 µM | 1 µM | 22.8 µM | –
COc1ccc2c(c1)N(C)C1c3cc4ccccc4n3CCN1C2=O (centres undefined) | 124 µM | > 200 µM | 24.3 µM | –
COc1ccc2c(c1)cc1n2CCN2C(=O)c3c(ccn3C)N(C)C12 (centres undefined) | 190 µM | > 200 µM | > 200 µM | –
COc1ccc2c(c1)c(Br)c1n2CCN2C(=O)c3cc(F)ccc3N(C)C12 (centres undefined) | 9.2 µM | 89.1 µM | 12.3 µM | –
COc1ccc2c(c1)cc1n2CCN2C(=O)c3cc(Cl)ccc3N(C)C12 (centres undefined) | 61.3 µM | > 200 µM | > 200 µM | –
CN1c2ccc(F)cc2C(=O)N2CCn3c(cc4cc(Br)ccc43)C21 (centres undefined) | 28.5 µM | 97.6 µM | > 200 µM | –
COc1ccc2c(c1)c(C=O)c1n2CCN2C(=O)c3cc(F)ccc3N(C)C12 (centres undefined) | > 200 µM | > 200 µM | 59.2 µM | –
COc1ccc2c(c1)cc1n2CCN2C(=O)c3cc(OC)c(OC)cc3N(C)C12 (centres undefined) | > 121 µM | 23.8 µM | > 200 µM | –
CN1c2ccc(F)cc2C(=O)N2CCn3c(cc4cc(OC(F)(F)F)ccc43)C21 (centres undefined) | 0.83 µM | > 200 µM | 95.5 µM | –
CC[C@@]1(O)C(=O)OCc2c1cc1n(c2=O)Cc2cc3ccccc3nc2-1 [CAMPTOTHECIN] | 0.02 µM | 2.7 µM | 2.8 µM | IC50 (K562): < 0.003 µM; IC50 (PC-3): 2.4 µM; IC50 [3]: 0.003 µM; IC50 (BEL-7404 tumor cell line): 0.4 µM; IC50 (SK-HEP1): 0.9 µM; IC50 [4]: 0.7 µM; IC50 (NCI-H446): > 200 µM; Activity [5]: Active
COc1ccc2c(c1)c(C)c1n2CCN2C(=O)c3cc(F)ccc3N(C)C12 (centres undefined) | 21.9 µM | 132 µM | 13.2 µM | –
CN1c2ccc(F)cc2C(=O)N2CCn3c(cc4cc(OC5CCCCC5)ccc43)C21 (centres undefined) | 66.8 µM | 50.1 µM | 174 µM | –
